# Test results reported in ChEMBL document CHEMBL1146374, “Clubbed triazoles: a novel approach to antitubercular drugs” (Eur J Med Chem, 2007).
# Assays:
# Staphylococcus aureus = test: Antibacterial activity against Staphylococcus aureus at 50 to 100 uM after 24 hrs by well diffusion method; type: functional
# How it was run: (§1)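 Agar well diffusion: nutrient agar plates with 10 mm wells cut by sterile cork borer; 24-h subcultured bacteria swabbed onto the plates from nutrient broth. Compounds were dissolved in chloroform and added to wells at […]. Gentamycin served as the standard antibiotic.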
# Escherichia coli = test: Antibacterial activity against Escherichia coli at 50 to 100 uM after 24 hrs by well diffusion method; type: functional; how it was run: as §1
# Pseudomonas aeruginosa = test: Antibacterial activity against Pseudomonas aeruginosa at 50 to 100 uM after 24 hrs by well diffusion method; type: functional; how it was run: as §1
# [1] = test system: Mycobacterium tuberculosis; test: (§2) Antituberculosis activity against Mycobacterium tuberculosis H37Rv by Microplate Alamar Blue Assay; type: functional
# How it was run: (§3)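 MIC against M. tuberculosis H37Rv (ATCC 27294) in BACTEC 12B medium by broth microdilution (MABA). Primary actives were retested at lower concentrations. MIC is the lowest concentration giving a […] fluorescence reduction versus controls. Fluorescent compounds were run in the BACTEC 460 radiometric system. Rifampin was the reference.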
# [2] = Cytotoxicity against Vero-C1008 cells at 6.25 to 50 ug/ml; type: cell-based; conditions: chlorocebus sabaeus
# How it was run: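 Vero-C-1008 cells were exposed to compounds at several concentrations across 6.25–50 µg/ml. Cytotoxicity was read out by neutral red uptake.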
# Salmonella typhi = test: Antibacterial activity against Salmonella typhi at 50 to 100 uM after 24 hrs by well diffusion method; type: functional, Salmonella enterica subsp. enterica serovar Typhi
# How it was run: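 Agar well diffusion on nutrient agar plates; wells cut with a 10 mm sterile cork borer. Plates swabbed with 24-h subcultured bacteria from nutrient broth. Compounds dissolved in chloroform and added to wells at a range of concentrations. Gentamycin was the standard.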
# [3] = test system: Mycobacterium tuberculosis; test: as §2; type: functional; how it was run: as §3; remark: listed apart in the source
# [4] = test system: Mycobacterium tuberculosis; test: Growth inhibition of Mycobacterium tuberculosis H37Rv at 6.25 ug/ml by Microplate Alamar Blue Assay; type: functional; conditions: read-out: GI
# How it was run: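 Primary single-concentration screen against M. tuberculosis H37Rv (ATCC 27294) in BACTEC 12B medium by MABA broth microdilution, read as % inhibition. Compounds that fluoresce were tested in the BACTEC 460 radiometric system. More than 95% inhibition was the activity cutoff.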
Compound,zone of inhibition (Staphylococcus aureus),zone of inhibition (Escherichia coli),zone of inhibition (Pseudomonas aeruginosa),MIC [1],Activity [2],Inhibition (Salmonella typhi),MIC [3],inhibition of growth at 6.25 µg/mL [4]
NNC(=O)CSc1nnc(Cc2csc(NC(=O)c3ccccc3)n2)n1NC(=O)c1ccccc1,33 mm,30 mm,34 mm,6.25 µM,Non-toxic,29%,< 6.25 µg/mL,100%
CC(=O)Nc1nc(Cc2nnc(SCC(=O)N/N=C/c3ccccc3)n2NC(=O)c2ccccc2)cs1,–,–,–,1.56 µM,Non-toxic,–,< 6.25 µg/mL,96%
N#CCSc1nnc(Cc2csc(NC(=O)c3ccccc3)n2)n1NC(=O)c1ccccc1,26 mm,22 mm,24 mm,3.13 µM,Non-toxic,18%,< 6.25 µg/mL,100%
O=C(Nc1nc(Cc2nnc(SCSc3nnc(Cc4csc(NC(=O)c5ccccc5)n4)n3NC(=O)c3ccccc3)n2NC(=O)c2ccccc2)cs1)c1ccccc1,11 mm,16 mm,24 mm,–,Non-toxic,12%,< 6.25 µg/mL,–
COC(=O)CSc1nnc(Cc2csc(NC(=O)c3ccccc3)n2)n1NC(=O)c1ccccc1,22 mm,20 mm,22 mm,–,Non-toxic,20%,< 6.25 µg/mL,–
COC(=O)CSc1nnc(Cc2csc(NCCC(=O)O)n2)n1NC(=O)c1ccccc1,16 mm,12 mm,18 mm,–,Non-toxic,12%,< 6.25 µg/mL,–
CC(=O)Nc1nc(Cc2nnc(SCC#N)n2NC(=O)c2ccccc2)cs1,22 mm,20 mm,22 mm,6.25 µM,Non-toxic,16%,< 6.25 µg/mL,97%
O=C(O)CCNc1nc(Cc2nnc(S)n2NC(=O)c2ccccc2)cs1,11 mm,15 mm,17 mm,–,Non-toxic,22%,< 6.25 µg/mL,–
O=C(CCl)Nc1nc(Cc2nnc(SCSc3nnc(Cc4csc(NC(=O)CCl)n4)n3NC(=O)c3ccccc3)n2NC(=O)c2ccccc2)cs1,22 mm,20 mm,22 mm,–,Non-toxic,16%,< 6.25 µg/mL,–
CO[C@H]1/C=C/O[C@@]2(C)Oc3c(C)c(O)c4c(O)c(c(/C=N/N5CCN(C)CC5)c(O)c4c3C2=O)NC(=O)/C(C)=C\C=C\[C@H](C)[C@H](O)[C@@H](C)[C@@H](O)[C@@H](C)[C@H](OC(C)=O)[C@@H]1C [RIFAMPIN],–,–,–,–,–,–,15 µg/mL,97%
N#CCSc1nnc(Cc2csc(NCCC(=O)O)n2)n1NC(=O)c1ccccc1,26 mm,20 mm,24 mm,–,Non-toxic,20%,< 6.25 µg/mL,–
Nn1c(S)nnc1Cc1csc(NCCC(=O)O)n1,25 mm,20 mm,22 mm,–,Non-toxic,16%,< 6.25 µg/mL,–
Nn1c(S)nnc1CSc1nnc(Cc2csc(NC(=O)CCl)n2)n1NC(=O)c1ccccc1,12 mm,10 mm,10 mm,–,Non-toxic,14%,< 6.25 µg/mL,–
O=C(CSc1nnc(Cc2csc(NC(=O)CCl)n2)n1NC(=O)c1ccccc1)N/N=C/c1ccccc1,–,–,–,0.78 µM,Non-toxic,–,< 6.25 µg/mL,98%
CC(=O)Nc1nc(Cc2nnc(S)n2N)cs1,18 mm,15 mm,16 mm,6.25 µM,Non-toxic,14%,< 6.25 µg/mL,100%
O=C(Nc1nc(Cc2nnc(S)n2NC(=O)c2ccccc2)cs1)c1ccccc1,16 mm,10 mm,10 mm,–,Non-toxic,18%,< 6.25 µg/mL,–
NNC(=O)CSc1nnc(Cc2csc(NC(=O)CCl)n2)n1NC(=O)c1ccccc1,16 mm,12 mm,16 mm,3.13 µM,Non-toxic,14%,< 6.25 µg/mL,98%
CC(=O)Nc1nc(Cc2nnc(SCSc3nnc(Cc4csc(NC(C)=O)n4)n3NC(=O)c3ccccc3)n2NC(=O)c2ccccc2)cs1,16 mm,12 mm,16 mm,–,Non-toxic,12%,< 6.25 µg/mL,–
O=C(CCl)Nc1nc(Cc2nnc(S)n2NC(=O)c2ccccc2)cs1,20 mm,18 mm,20 mm,–,Non-toxic,14%,< 6.25 µg/mL,–
CC(=O)Nc1nc(Cc2nnc(S)n2NC(=O)c2ccccc2)cs1,16 mm,20 mm,16 mm,–,Non-toxic,16%,< 6.25 µg/mL,–
CC(=O)NNC(=O)CSc1nnc(Cc2csc(NC(=O)CCl)n2)n1NC(=O)c1ccccc1,24 mm,14 mm,10 mm,–,Non-toxic,14%,< 6.25 µg/mL,–
O=C(O)CCNc1nc(Cc2nnc(SCSc3nnc(Cc4csc(NCCC(=O)O)n4)n3NC(=O)c3ccccc3)n2NC(=O)c2ccccc2)cs1,18 mm,10 mm,16 mm,–,Non-toxic,12%,< 6.25 µg/mL,–
Nn1c(S)nnc1CSc1nnc(Cc2csc(NCCC(=O)O)n2)n1NC(=O)c1ccccc1,14 mm,18 mm,11 mm,–,Non-toxic,12%,< 6.25 µg/mL,–
Nn1c(S)nnc1Cc1csc(NC(=O)CCl)n1,18 mm,14 mm,17 mm,–,Non-toxic,12%,< 6.25 µg/mL,–
Nn1c(S)nnc1Cc1csc(NC(=O)c2ccccc2)n1,22 mm,18 mm,20 mm,–,Non-toxic,14%,< 6.25 µg/mL,–
